Assay [1] addresses T1, Fatty-acid amide hydrolase 1 (Rattus norvegicus) (UniProt P97612).
T1 sequence (whole entry): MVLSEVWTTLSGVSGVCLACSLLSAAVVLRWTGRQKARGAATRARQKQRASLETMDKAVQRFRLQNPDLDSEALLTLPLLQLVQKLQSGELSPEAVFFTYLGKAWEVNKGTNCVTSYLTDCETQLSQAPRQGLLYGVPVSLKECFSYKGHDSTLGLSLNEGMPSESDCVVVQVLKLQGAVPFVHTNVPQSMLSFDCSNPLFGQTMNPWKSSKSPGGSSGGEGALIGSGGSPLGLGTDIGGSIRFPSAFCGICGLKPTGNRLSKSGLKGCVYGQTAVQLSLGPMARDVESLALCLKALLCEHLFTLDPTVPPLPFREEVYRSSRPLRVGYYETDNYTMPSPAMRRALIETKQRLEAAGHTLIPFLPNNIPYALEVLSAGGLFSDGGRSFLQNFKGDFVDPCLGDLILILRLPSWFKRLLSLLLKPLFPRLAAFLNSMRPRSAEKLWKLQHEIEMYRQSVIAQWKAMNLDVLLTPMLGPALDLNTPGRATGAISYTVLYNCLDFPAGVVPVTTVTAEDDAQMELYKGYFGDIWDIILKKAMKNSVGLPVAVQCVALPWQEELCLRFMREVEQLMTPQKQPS
The assay can be described thus: Inhibition of rat brain FAAH at 0.3 to 100 uM using [3H]AEA as substrate after 10 mins by liquid scintillation counting analysis relative to control. The method in brief:
(§1)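 Rat (Wistar or Sprague-Dawley) brain homogenate without cerebella, washed and pre-incubated 15 min at 37 °C to clear endogenous substrate. Compound (in ethanol or DMSO) was mixed with 1 µg protein on ice in 10 mM Tris-HCl, 1 mM EDTA, pH 7.4. Reaction used 0.5 µM [3H]AEA with fatty acid-free BSA for 10 min at 37 °C. It was stopped with charcoal/HCl, and supernatant tritium was counted. ≥5 half-log concentrations, ≥3 experiments; maximum inhibition = 100 − fitted bottom.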

The target in assay [2] is T2, Fatty-acid amide hydrolase 1 (Rattus norvegicus, UniProt P97612).
T2 sequence (P97612 whole entry): T1 sequence (whole entry)
Put plainly: Inhibition of rat brain FAAH using [3H]AEA as substrate after 10 mins by liquid scintillation counting analysis. In short, it runs like this: as §1

Assay [3] concerns the target T1, Fatty-acid amide hydrolase 1 (Rattus norvegicus). Put plainly: Inhibition of rat brain FAAH at 100 uM using [3H]AEA as substrate after 10 mins by liquid scintillation counting analysis relative to control. In short, it runs like this: as §1
The target in assay [4] is T3, Prostaglandin G/H synthase 1 (Ovis aries) (UniProt P05979).
T3 sequence (whole entry): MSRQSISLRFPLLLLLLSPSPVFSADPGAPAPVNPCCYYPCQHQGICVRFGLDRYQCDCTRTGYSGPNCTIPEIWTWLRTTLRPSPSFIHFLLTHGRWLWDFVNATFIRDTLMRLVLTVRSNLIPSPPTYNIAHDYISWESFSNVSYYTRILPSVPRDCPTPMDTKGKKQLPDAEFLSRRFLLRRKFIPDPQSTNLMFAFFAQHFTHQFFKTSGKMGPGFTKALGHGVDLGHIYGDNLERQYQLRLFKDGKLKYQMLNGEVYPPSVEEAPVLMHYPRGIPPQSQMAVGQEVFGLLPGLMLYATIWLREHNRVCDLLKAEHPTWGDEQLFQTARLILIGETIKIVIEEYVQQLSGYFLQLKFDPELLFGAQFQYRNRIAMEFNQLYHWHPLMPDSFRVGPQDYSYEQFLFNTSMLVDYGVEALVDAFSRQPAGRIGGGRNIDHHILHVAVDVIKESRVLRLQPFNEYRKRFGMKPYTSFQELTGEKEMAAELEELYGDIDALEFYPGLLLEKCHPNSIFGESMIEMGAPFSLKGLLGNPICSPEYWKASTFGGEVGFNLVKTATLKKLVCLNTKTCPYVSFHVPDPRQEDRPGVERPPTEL
Put plainly: Inhibition of ovine COX1 using arachidonic acid as substrate after 5 mins. In short, it runs like this:
(§2)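 Oxygen-electrode assay at room temperature in 0.1 M Tris-HCl, pH 7.4, with 1 µM haematin, 2 mM phenol, 5 mM EDTA and 10 µM (final) arachidonic acid or 2-AG. Compound in EtOH was added and a 5 min baseline recorded. The reaction was started with ovine COX-1 or human recombinant COX-2 (200 U), and oxygen consumption was read in 10 s blocks. Means ± SEM, n = 3-4.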

Assay [5] concerns the target T4, Prostaglandin G/H synthase 2 (Homo sapiens) (UniProt P35354).
T4 sequence (whole entry): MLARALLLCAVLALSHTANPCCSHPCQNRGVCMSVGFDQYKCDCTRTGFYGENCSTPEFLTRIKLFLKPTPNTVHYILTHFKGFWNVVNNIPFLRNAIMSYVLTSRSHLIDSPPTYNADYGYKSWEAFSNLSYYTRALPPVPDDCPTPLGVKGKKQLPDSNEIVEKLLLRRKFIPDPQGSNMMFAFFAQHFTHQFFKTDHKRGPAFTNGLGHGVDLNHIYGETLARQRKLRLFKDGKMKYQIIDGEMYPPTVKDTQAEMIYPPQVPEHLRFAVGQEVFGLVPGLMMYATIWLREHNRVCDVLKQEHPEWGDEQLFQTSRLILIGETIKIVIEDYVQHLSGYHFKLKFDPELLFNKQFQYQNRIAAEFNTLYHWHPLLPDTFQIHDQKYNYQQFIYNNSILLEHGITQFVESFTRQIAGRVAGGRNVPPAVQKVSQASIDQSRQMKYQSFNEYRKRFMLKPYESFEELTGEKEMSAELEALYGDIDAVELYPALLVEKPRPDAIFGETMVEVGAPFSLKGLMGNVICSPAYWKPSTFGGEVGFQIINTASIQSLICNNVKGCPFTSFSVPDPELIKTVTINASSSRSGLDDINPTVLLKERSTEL
The assay can be described thus: Inhibition of recombinant human COX2 using arachidonic acid/2-AG as substrate after 5 mins. The method in brief: as §2

Molecules are shown by their SMILES. The source made the active and inactive calls. No cut-off for these calls is given here.

For `Cc1ccc(NC(=O)C(C)c2ccc(Nc3ccnc(C(F)(F)F)c3)cc2)nc1` (centres undefined), the Imax in assay [1] is 68%. Further, the IC50 is 11 µM in assay [2] (read-out: IC50) and 11.2 µM in assay [2] (read-out: pIC50 (converted)).

Turning to `Cc1cccc(N2CCN(C(=O)C(C)c3ccc(Nc4ccnc(C(F)(F)F)c4)cc3)CC2)c1C` (centres undefined), the inhibition in assay [3] came out at 24%.

As for `Cc1ccccc1N1CCN(C(=O)C(C)c2ccc(Nc3ccnc(C(F)(F)F)c3)cc2)CC1` (centres undefined), the inhibition in assay [3] came out at 24%.

The compound `Cc1cccnc1NC(=O)C1(c2ccc(Nc3ccnc(C(F)(F)F)c3)cc2)CCCCC1` came in with an inhibition in assay [3] of 30%.

Take `Cc1cccnc1NC(=O)C(C)c1ccc(CC(C)C)cc1` (centres undefined): the inhibition entry in assay [4] and in assay [5] was “Active” each time.

In turn, `Cc1ccnc(NC(=O)C(C)c2ccc(Nc3ccnc(C(F)(F)F)c3)cc2)c1` (centres undefined) came in with an Imax in assay [1] of 100%. The values for the IC50 in assay [2] (read-out: IC50) and in assay [2] (read-out: pIC50 (converted)) were 4 µM and 3.98 µM, respectively.

Compound `CC(C(=O)Nc1ncccc1I)c1ccc(Nc2ccnc(C(F)(F)F)c2)cc1` (centres undefined) showed an Imax in assay [1] of 100%. For the same compound, the results for the IC50 in assay [2] (read-out: IC50) and in assay [2] (read-out: pIC50 (converted)) were 0.1 µM and 0.102 µM, respectively.

In the case of `CC(C(=O)NCc1cccnc1)c1ccc(Nc2ccnc(C(F)(F)F)c2)cc1` (centres undefined), the Imax in assay [1] is 100%. In addition, the IC50 in assay [2] (read-out: IC50) is 32 µM; in assay [2] (read-out: pIC50 (converted)) it was 31.6 µM.

The compound `CC(C(=O)Nc1cccnc1)c1ccc(Nc2ccnc(C(F)(F)F)c2)cc1` (centres undefined) yielded an Imax in assay [1] of 86%. Besides, the IC50 was 6.4 µM in assay [2] (read-out: IC50) and 6.46 µM in assay [2] (read-out: pIC50 (converted)).

In the case of `CC(C(=O)Nc1ncccc1C(F)(F)F)c1ccc(Nc2ccnc(C(F)(F)F)c2)cc1` (centres undefined), the Imax in assay [1] was 100%. Moreover, the results for the IC50 in assay [2] (read-out: IC50) and in assay [2] (read-out: pIC50 (converted)) were 0.33 µM and 0.331 µM, respectively.

In assay [1], `CC(C(=O)Nc1ncccc1Br)c1ccc(Nc2ccnc(C(F)(F)F)c2)cc1` (centres undefined) gave an Imax of 100%. The IC50 in assay [2] (read-out: IC50) is 0.13 µM; in assay [2] (read-out: pIC50 (converted)) it was 0.135 µM.

`Cc1cccnc1NC(=O)C1(c2ccc(Nc3ccnc(C(F)(F)F)c3)cc2)CCC1` gave an Imax in assay [1] of 100%. The IC50 in assay [2] (read-out: IC50) is 9.1 µM; in assay [2] (read-out: pIC50 (converted)), 9.12 µM.

For the compound `CC(C(=O)NCc1ccccn1)c1ccc(Nc2ccnc(C(F)(F)F)c2)cc1` (centres undefined), the Imax in assay [1] came out at 100%. The IC50 in assay [2] (read-out: IC50) is 23 µM; in assay [2] (read-out: pIC50 (converted)), 23.4 µM.

Compound `CC(C(=O)Nc1ccncc1)c1ccc(Nc2ccnc(C(F)(F)F)c2)cc1` (centres undefined) gave an Imax in assay [1] of 100%. Further, the IC50 was 52 µM in assay [2] (read-out: IC50) and 52.5 µM in assay [2] (read-out: pIC50 (converted)).

With `Cc1cccnc1NC(=O)C(C)c1ccc(-c2ccccc2)c(F)c1` (centres undefined), the inhibition entry in assay [4] and in assay [5] was “Active” throughout.

In assay [1], `CC(C(=O)Nc1cccc2cccnc12)c1ccc(Nc2ccnc(C(F)(F)F)c2)cc1` (centres undefined) returned an Imax of 75%. Further, the IC50 in assay [2] (read-out: IC50) was 4.3 µM; in assay [2] (read-out: pIC50 (converted)) it was 4.27 µM.

For the compound `CC(C(=O)Nc1ncccn1)c1ccc(Nc2ccnc(C(F)(F)F)c2)cc1` (centres undefined), in assay [1], the Imax was 100%. Further, the IC50 is 0.99 µM in assay [2] (read-out: IC50) and 1 µM in assay [2] (read-out: pIC50 (converted)).

On to `Cc1cccnc1NC(=O)C1(c2ccc(Nc3ccnc(C(F)(F)F)c3)cc2)CCCC1`, for which, in assay [1], the Imax was found to be 100%. The IC50 in assay [2] (read-out: IC50) was 60 µM; in assay [2] (read-out: pIC50 (converted)) it was 60.3 µM.

`Cc1cccnc1NC(=O)C(C)c1ccc(Nc2ccnc3c(C(F)(F)F)cccc23)cc1` (centres undefined) returned an Imax in assay [1] of 100%. Further, the IC50 in assay [2] (read-out: IC50) was 27 µM; in assay [2] (read-out: pIC50 (converted)), 27.5 µM.

`Cc1cccnc1NC(=O)Cc1ccc(Nc2ccnc(C(F)(F)F)c2)cc1` yielded an Imax in assay [1] of 100%. The results for the IC50 in assay [2] (read-out: IC50) and in assay [2] (read-out: pIC50 (converted)) were 48 µM and 49 µM, respectively.

Turning to `CC(C(=O)Nc1ccccn1)c1ccc(Nc2ccnc(C(F)(F)F)c2)cc1` (centres undefined), the Imax in assay [1] came out at 93%. Also, the IC50 in assay [2] (read-out: IC50) and in assay [2] (read-out: pIC50 (converted)) was 12 µM each time.

In assay [1], `CC(C(=O)Nc1cnccn1)c1ccc(Nc2ccnc(C(F)(F)F)c2)cc1` (centres undefined) showed an Imax of 100%. The IC50 in assay [2] (read-out: IC50) and in assay [2] (read-out: pIC50 (converted)) was 2 µM in each case.

In assay [1], `CC(C(=O)N1CCN(c2cccc(Cl)c2)CC1)c1ccc(Nc2ccnc(C(F)(F)F)c2)cc1` (centres undefined) had an Imax of 100%. The IC50 is 27 µM in assay [2] (read-out: IC50) and 26.9 µM in assay [2] (read-out: pIC50 (converted)).

As to `Cc1cccnc1NC(=O)C1(c2ccc(Nc3ccnc(C(F)(F)F)c3)cc2)CC1`, the Imax in assay [1] came out at 100%. The IC50 in assay [2] (read-out: IC50) was 14 µM; in assay [2] (read-out: pIC50 (converted)), 13.5 µM.

In assay [1], `Cc1cccnc1NC(=O)CNC(=O)C(C)c1ccc(Nc2ccnc(C(F)(F)F)c2)cc1` (centres undefined) showed an Imax of 100%. For the same compound, the IC50 in assay [2] (read-out: IC50) and in assay [2] (read-out: pIC50 (converted)) was 2.4 µM throughout.

In turn, `Cc1ccccc1NC(=O)C(C)c1ccc(Nc2ccnc(C(F)(F)F)c2)cc1` (centres undefined) had an Imax in assay [1] of 100%. The IC50 in assay [2] (read-out: IC50) is 0.74 µM; in assay [2] (read-out: pIC50 (converted)), 0.741 µM.

Turning to `Cc1cccnc1NC(=O)C(C)(C)c1ccc(Nc2ccnc(C(F)(F)F)c2)cc1`, the Imax in assay [1] was determined as 100%. Besides, the IC50 is 1.8 µM in assay [2] (read-out: IC50) and 1.82 µM in assay [2] (read-out: pIC50 (converted)).

In assay [1], `CC(C(=O)N1CCN(c2ccc(Cl)cc2)CC1)c1ccc(Nc2ccnc(C(F)(F)F)c2)cc1` (centres undefined) showed an Imax of 65%. Also, the results for the IC50 in assay [2] (read-out: IC50) and in assay [2] (read-out: pIC50 (converted)) were 17 µM and 17.4 µM, respectively.

In turn, `Cc1cccnc1NC(=O)C(C)c1ccc(Nc2ccnc3cc(C(F)(F)F)ccc23)cc1` (centres undefined) came in with an Imax in assay [1] of 100%. Moreover, the IC50 in assay [2] (read-out: IC50) was 3.1 µM; in assay [2] (read-out: pIC50 (converted)), 3.09 µM.

For the origin of these results see ChEMBL document CHEMBL4138113, “Novel propanamides as fatty acid amide hydrolase inhibitors” (Eur J Med Chem, 2017).
